Measured values as given in PMC2743114 (Journal of immunological methods, 2009).

Experiments:
hCD1b dimer [1] = target: T1, hCD1b dimer (Homo sapiens, UniProt P29016); test: Competitive ELISA assay; assay type: binding
Summary of the method: (§1)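 Dimers are hCD1 α1–α3 fused to mouse IgG with β2m, expressed in J558L cells and purified on Protein G. Plates were coated overnight at 4°C with goat anti-mouse IgG Fc (10μg/mL, pH 9.6), then blocked 1 h. Dimer (5μg/mL), competitor lipid and Biotinyl PE (2μg/mL) in PBS were incubated overnight at 37°C and detected with HRP-avidin. Assays were run in triplicate. Ki = IC50/(1+[B-PE]/Kd), with Kd fitted from competitor-free Biotinyl PE titration.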

mouse IgG1 = test: Direct ELISA binding of Biotinyl PE to isotype control; conditions: specificity control
Summary of the method: (§2)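 Biotinyl PE (1μg/mL) was incubated overnight at 37°C with hCD1 dimer or mouse IgG1 isotype control. Incubation was in PBS adjusted with HCl or NaOH to pH 4–10, in plates coated with anti-mouse IgG Fc antibody. A well without biotinylated PE at pH 7 served as background. Assays were run in triplicate.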

hCD1b dimer [2] = target: T1, hCD1b dimer; test: Direct ELISA binding of Biotinyl PE without competitor; conditions: pH 4–10 tested, Biotinyl PE 1μg/mL, overnight 37°C, no competitor
Summary of the method: as §2

hCD1d dimer [3] = target: T2, hCD1d dimer (Homo sapiens, UniProt P15813); test: Direct ELISA binding of Biotinyl PE without competitor; conditions: Biotinyl PE 1μg/mL
T2 sequence (P15813 20-301 limits assumed): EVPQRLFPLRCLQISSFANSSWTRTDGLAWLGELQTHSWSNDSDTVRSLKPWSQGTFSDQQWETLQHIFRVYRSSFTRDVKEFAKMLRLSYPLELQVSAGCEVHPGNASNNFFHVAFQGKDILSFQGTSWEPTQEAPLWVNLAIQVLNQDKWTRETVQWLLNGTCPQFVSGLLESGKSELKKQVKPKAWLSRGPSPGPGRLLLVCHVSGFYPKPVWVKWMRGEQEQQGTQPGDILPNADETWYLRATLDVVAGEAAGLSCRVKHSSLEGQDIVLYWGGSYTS

hCD1c dimer [4] = target: T3, hCD1c dimer (Homo sapiens, UniProt P29017); test: Direct ELISA binding of Biotinyl PE without competitor; conditions: pH 4–10 tested, Biotinyl PE 1μg/mL, overnight 37°C, no competitor
T3 sequence (P29017 18-302 limits assumed): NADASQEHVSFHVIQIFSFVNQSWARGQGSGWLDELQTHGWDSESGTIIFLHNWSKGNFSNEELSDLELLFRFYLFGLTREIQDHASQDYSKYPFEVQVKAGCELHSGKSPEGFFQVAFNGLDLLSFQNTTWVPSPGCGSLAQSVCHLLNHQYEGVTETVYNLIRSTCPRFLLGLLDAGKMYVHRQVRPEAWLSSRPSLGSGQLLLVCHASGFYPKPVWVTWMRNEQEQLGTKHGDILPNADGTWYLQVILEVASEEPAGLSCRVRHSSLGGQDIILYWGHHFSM
Summary of the method: as §2

hCD1d dimer [5] = target: T2, hCD1d dimer; test: Competitive ELISA assay; assay type: binding
Summary of the method: as §1

hCD1c dimer [6] = target: T3, hCD1c dimer; test: Competitive ELISA assay; assay type: binding
Summary of the method: as §1

T1 sequence (P29016 18-303 limits assumed): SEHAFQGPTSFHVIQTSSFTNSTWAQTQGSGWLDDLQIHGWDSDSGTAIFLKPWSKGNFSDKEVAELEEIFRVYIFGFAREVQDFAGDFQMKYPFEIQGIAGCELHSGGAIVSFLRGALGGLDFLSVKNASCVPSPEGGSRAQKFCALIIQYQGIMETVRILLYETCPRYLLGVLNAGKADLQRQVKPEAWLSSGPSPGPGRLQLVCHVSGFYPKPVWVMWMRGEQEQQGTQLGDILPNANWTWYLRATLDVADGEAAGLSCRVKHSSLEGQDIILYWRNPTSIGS

Q: With Mycolic acid as the molecule, how does the “binding to CD1b (inhibition of Biotinyl PE binding), in words” value (hCD1b dimer [1]; competitive ELISA) read?
A: unable to detect the binding

Q: What does the source list for `CCCCCCCC/C=C\CCCCCCCC(=O)OC[C@H](COP(=O)(O)OCCNC(=O)CCCC[C@@H]1SC[C@@H]2NC(=O)N[C@@H]21)OC(=O)CCCCCCC/C=C\CCCCCCCC` [Biotinyl PE, 1,2-Dioleoyl-sn-Glycero-3-Phosphoethanolamine-N-(Biotinyl)]?
A: binding to mouse IgG1 (isotype control) (mouse IgG1): failed to bind; optimal pH for binding to CD1b (hCD1b dimer [2]): 4-5; time to reach a peak level of binding to hCD1d (hCD1d dimer [3]; 37°C, optimal condition): 8 h; optimal pH for binding to CD1d (hCD1d dimer [3]; pH 4–10 tested, overnight 37°C, no competitor): 5-7; optimal pH for binding to CD1c (hCD1c dimer [4]): 4-5

Q: Which results are given for `CCCCCCCCCCCCCCCCCCCCCCCCCC(=O)N[C@@H](CO[C@H]1O[C@H](CO)[C@H](O)[C@H](O)[C@H]1O)[C@H](O)[C@H](O)CCCCCCCCCCCCCC` [α-GalCer, α-galactosylceramide]?
A: Ki (hCD1b dimer [1]): 2840 nM; Ki (hCD1d dimer [5]): 97 nM; Ki (hCD1c dimer [6]): 1370 nM
